Assay results published in ChEMBL document CHEMBL1128321, “Piperazinylalkyl heterocycles as potential antipsychotic agents” (J Med Chem, 1995).

Legend:
[1] = target: T1, 5-hydroxytryptamine receptor 1A (Rattus norvegicus, UniProt P19327); test: Binding affinity was determined against 5-hydroxytryptamine 1A receptor using […]
T1 sequence (P19327 whole entry): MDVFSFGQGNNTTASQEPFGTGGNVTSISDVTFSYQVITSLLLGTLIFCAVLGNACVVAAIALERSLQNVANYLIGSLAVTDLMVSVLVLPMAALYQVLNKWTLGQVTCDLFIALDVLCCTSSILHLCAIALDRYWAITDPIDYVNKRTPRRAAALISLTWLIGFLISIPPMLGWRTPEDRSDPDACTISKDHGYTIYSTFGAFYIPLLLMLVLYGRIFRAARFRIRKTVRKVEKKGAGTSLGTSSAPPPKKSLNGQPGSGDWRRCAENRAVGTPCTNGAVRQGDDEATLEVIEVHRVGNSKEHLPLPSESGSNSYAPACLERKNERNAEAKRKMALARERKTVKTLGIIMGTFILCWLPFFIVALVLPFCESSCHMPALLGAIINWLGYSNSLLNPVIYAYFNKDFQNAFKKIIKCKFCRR

[2] = Stability half-life at pH-2; stable; format: physicochemical
In short: (§1)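 Half-life measured in solution at pH 2, about 3 × 10⁻³ M compound in citric acid–phosphate buffer at 22 °C.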

Rattus norvegicus [3] = test: Conditioned avoidance response activity was determined by the ability to block the conditioned avoidance of a foot shock at 15 mg/kg(ip); format: functional
In short: (§2)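 Male Fischer 344 rats (300–500 g) trained on a discrete-trial single-lever task, pressing the lever to avoid an impending shock; block of responding read at time of peak effect. Escape loss = percent of animals failing to escape the shock; >20% escape loss with CAR inhibition taken as potential for sedation.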

Rattus norvegicus [4] = test: Percentage of animals failing to escape shock was measured, affording a rough index for nonspecific sedation at 5 mg/kg(ip)
Rattus norvegicus [5] = test: Conditioned avoidance response activity was determined by the ability to block the conditioned avoidance of a foot shock (ip); format: functional
In short: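 Male Fischer 344 rats (300–500 g) were trained on a single-lever discrete-trial task in which a lever press avoids an impending shock. Block of avoidance was scored at the time of peak effect. […] The percentage of rats failing to escape the shock (escape loss) was also recorded.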

[6] = Stability half-life at pH-2; format: physicochemical; in short: as §1
Rattus norvegicus [7] = test: Conditioned avoidance response activity was determined by the ability to block the conditioned avoidance of a foot shock at 5 mg/kg(ip); format: functional; in short: as §2
Rattus norvegicus [8] = test: Percentage of animals failing to escape the shock was measured and affords a rough index for nonspecific sedation at 5 mg/kg(ip)(>20% esc loss = potential for sedation); format: functional; in short: as §2

Row | Structure (SMILES) | Ki [1] | T1/2 [2] | inhibition in vivo at 15 mg/kg (Rattus norvegicus [3]) | Esc loss (Rattus norvegicus [4]) | ED50 (Rattus norvegicus [5]) | half-life [6] | inhibition in vivo at 5 mg/kg (Rattus norvegicus [7]) | Esc loss (Rattus norvegicus [8])
1 | COc1ccccc1N1CCN(Cc2ccc(CN3CCCCCCC3=O)o2)CC1.O=C(O)CCC(=O)O | 32 nM | Stable | 99% | 19% | – | – | – | –
2 | CC(C)Oc1ccccc1N1CCN(Cc2ccc(CN3CCCCCCC3=O)o2)CC1.O=C(O)CCC(=O)O | 29 nM | Stable | 76% | 1% | – | – | – | –
3 | O=C1CC2(CCCC2)CC(=O)N1CCCCN1CCN(c2ncccn2)CC1 [BUSPIRONE] | – | – | – | – | 4.5 mg/kg | – | – | –
4 | CC(C)Oc1ccccc1N1CCN(Cc2ccc(CN3CCCCC3=O)n2C)CC1 [RWJ-25730] | – | – | 98% | – | – | 1.37 h | 87% | 8%
